Here are results for 24 compounds from ChEMBL document CHEMBL1156261, “Evaluation of substituted N,N'-diarylsulfonamides as activators of the tumor cell specific M2 isoform of pyruvate kinase” (J Med Chem, 2010).

Assay [1] addresses Pyruvate kinase PKLR (Homo sapiens) (UniProt P30613). As to the kind of experiment: Activation of PKL assessed as pyruvate formation by fluorescent pyruvate kinase-lactate dehydrogenase coupled assay relative to control. Also noted: concentration or dose not given beside the values.
The target of assay [2] is T1, Pyruvate kinase PKM (Homo sapiens, UniProt P14618). As to the kind of experiment: Activation of PKM1 assessed as pyruvate formation by fluorescent pyruvate kinase-lactate dehydrogenase coupled assay.
T1 sequence (P14618 2-531 limits assumed): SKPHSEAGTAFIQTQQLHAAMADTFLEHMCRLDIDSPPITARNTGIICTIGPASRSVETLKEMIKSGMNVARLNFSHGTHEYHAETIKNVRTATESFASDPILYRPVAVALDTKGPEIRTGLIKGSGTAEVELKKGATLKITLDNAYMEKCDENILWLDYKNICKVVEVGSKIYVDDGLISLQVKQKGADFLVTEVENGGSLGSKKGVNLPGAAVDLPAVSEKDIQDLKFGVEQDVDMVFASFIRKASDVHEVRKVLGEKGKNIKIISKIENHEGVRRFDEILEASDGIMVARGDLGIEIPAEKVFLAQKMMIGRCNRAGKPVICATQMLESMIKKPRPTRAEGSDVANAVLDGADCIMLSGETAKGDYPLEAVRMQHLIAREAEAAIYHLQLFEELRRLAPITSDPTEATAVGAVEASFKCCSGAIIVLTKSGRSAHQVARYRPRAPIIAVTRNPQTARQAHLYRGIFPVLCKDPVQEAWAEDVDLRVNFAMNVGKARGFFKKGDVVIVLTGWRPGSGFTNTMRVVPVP
Assay [3] has as its target T1, Pyruvate kinase PKM. As to the kind of experiment: Activation of PKM2 assessed as ATP product formation at 57 uM by luminescent pyruvate kinase-luciferase coupled assay relative to fructose-1,6-bis-phosphate. An outline of the steps: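 Recombinant human PKM2 (0.1 nM final) in 50 mM imidazole pH 7.2, 50 mM KCl, 7 mM MgCl2, 0.01% Tween 20, 0.05% BSA; 0.1 mM ADP, 0.5 mM PEP; 1 h at r.t., then Kinase-Glo luciferase read of ATP formed. Activation % = (c−n)/(n−i)×100 against DMSO and no-enzyme controls; 100% ≈ 2-fold over basal signal. Max response taken at 57 μM; three separate experiments.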

For assay [4], the target named is Pyruvate kinase PKLR (Homo sapiens) (UniProt P30613). The assay can be described thus: Activation of PKL assessed as ATP product formation by luminescent pyruvate kinase-luciferase coupled assay relative to control. Also noted: concentration or dose not given beside the values. Put shortly:
(§1)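 Luciferase-coupled ATP production assay run as for PKM2: imidazole pH 7.2 buffer with KCl, MgCl2, Tween 20 and BSA, 0.1 mM ADP, 0.5 mM PEP, 1 h at r.t., Kinase-Glo luminescence. Enzyme final concentrations were PKM1 1 nM, PKL 0.1 nM, PKR 0.1 nM. % activation normalized to DMSO (neutral) and no-enzyme controls.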

The target is the same in assay [5]. The assay can be described thus: Activation of PKR assessed as ATP product formation by luminescent pyruvate kinase-luciferase coupled assay relative to control. Also noted: concentration or dose not given beside the values. Put shortly:
as §1

The target of assay [6] is T1, Pyruvate kinase PKM. The assay can be described thus: Activation of PKM1 assessed as ATP product formation by luminescent pyruvate kinase-luciferase coupled assay. Put shortly:
as §1

The target in assay [7] is Pyruvate kinase PKLR (Homo sapiens) (UniProt P30613). The assay can be described thus: Activation of PKR assessed as pyruvate formation by fluorescent pyruvate kinase-lactate dehydrogenase coupled assay relative to control. Also noted: concentration or dose not given beside the values.
Pyruvate kinase PKLR (Homo sapiens), sequence (P30613 whole entry, looked up): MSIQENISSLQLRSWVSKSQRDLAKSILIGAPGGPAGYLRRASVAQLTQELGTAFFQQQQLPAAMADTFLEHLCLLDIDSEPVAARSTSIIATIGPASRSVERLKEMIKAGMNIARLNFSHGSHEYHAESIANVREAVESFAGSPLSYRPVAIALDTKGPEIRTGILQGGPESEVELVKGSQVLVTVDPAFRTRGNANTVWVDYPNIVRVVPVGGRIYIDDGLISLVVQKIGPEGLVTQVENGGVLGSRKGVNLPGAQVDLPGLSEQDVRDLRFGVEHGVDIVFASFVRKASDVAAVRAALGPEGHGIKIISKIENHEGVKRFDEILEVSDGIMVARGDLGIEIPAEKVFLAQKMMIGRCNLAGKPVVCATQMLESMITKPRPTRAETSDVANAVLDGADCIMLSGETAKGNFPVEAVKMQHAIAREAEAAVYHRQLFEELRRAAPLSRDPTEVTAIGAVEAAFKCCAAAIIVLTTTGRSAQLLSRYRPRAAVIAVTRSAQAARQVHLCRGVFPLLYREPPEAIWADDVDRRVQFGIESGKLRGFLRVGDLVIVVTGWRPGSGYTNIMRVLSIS

Active and inactive are the calls of the source. The rule behind the calls is not given here. Bounds are passed on as bounds.

Regarding `O=S(=O)(N[C@H]1CC[C@H](NS(=O)(=O)c2c(F)cccc2F)CC1)c1ccc2c(c1)OCCO2`, the Activity in assay [1] was less than 30%; on Pyruvate kinase PKM [3], 90.8%; in assay [4], less than 30%; in assay [5], less than 30%; in assay [7], less than 30%. In addition, the outcome on Pyruvate kinase PKM [2] and at Pyruvate kinase PKM [6] was inactive.

`O=S(=O)(c1ccc2c(c1)OCCO2)N1CCN(S(=O)(=O)c2c(F)ccc(O)c2F)CC1`: the Activity was less than 30% in assay [1]; 95.3% on Pyruvate kinase PKM [3]; less than 30% in assay [4]; less than 30% in assay [5]; less than 30% in assay [7]. The outcome at Pyruvate kinase PKM [2] and on Pyruvate kinase PKM [6] was inactive.

For `O=S(=O)(c1c(F)cccc1F)N1CCN(S(=O)(=O)c2c(F)cccc2F)CC1`, the Activity in assay [1] is less than 30%; at Pyruvate kinase PKM [3], 74.3%; in assay [4], less than 30%; in assay [5], less than 30%; in assay [7], less than 30%. Further, the outcome at Pyruvate kinase PKM [2] and at Pyruvate kinase PKM [6] was inactive.

`O=S(=O)(NCCCCCCNS(=O)(=O)c1c(F)cccc1F)c1ccc2c(c1)OCCO2`: the Activity in assay [1] was less than 30%; on Pyruvate kinase PKM [3], 110%; in assay [4], less than 30%; in assay [5], less than 30%; in assay [7] it was less than 30%. For the same compound, the result at Pyruvate kinase PKM [2] and on Pyruvate kinase PKM [6] was inactive.

In the case of `COc1ccc(S(=O)(=O)N2CCN(S(=O)(=O)c3ccc(OC)cc3)CC2)cc1`, the Activity in assay [1] is less than 30%; on Pyruvate kinase PKM [3] it was 87.6%; in assay [4], less than 30%; in assay [5], less than 30%; in assay [7], less than 30%. Further, the outcome at Pyruvate kinase PKM [2] and at Pyruvate kinase PKM [6] was inactive.

Turning to `O=S(=O)(NCCCNS(=O)(=O)c1c(F)cccc1F)c1ccc2c(c1)OCCO2`, the Activity in assay [1] is less than 30%; on Pyruvate kinase PKM [3], 106%; in assay [4], less than 30%; in assay [5] it was less than 30%; in assay [7] it was less than 30%. In addition, the result at Pyruvate kinase PKM [2] and at Pyruvate kinase PKM [6] was inactive.

`COc1cccc(S(=O)(=O)N2CCN(S(=O)(=O)c3ccc4c(c3)OCCO4)CC2)c1`: the Activity was less than 30% in assay [1]; 90% at Pyruvate kinase PKM [3]; less than 30% in assay [4]; less than 30% in assay [5]; less than 30% in assay [7]. Besides, the outcome at Pyruvate kinase PKM [2] and on Pyruvate kinase PKM [6] was inactive.

`O=S(=O)(c1cccc(F)c1)N1CCN(S(=O)(=O)c2ccc3c(c2)OCCO3)CC1`: the Activity in assay [1] was less than 30%; at Pyruvate kinase PKM [3] it was 107%; in assay [4], less than 30%; in assay [5], less than 30%; in assay [7], less than 30%. Further, the result at Pyruvate kinase PKM [2] and at Pyruvate kinase PKM [6] was inactive.

As to `N#Cc1ccc(S(=O)(=O)N2CCN(S(=O)(=O)c3ccc4c(c3)OCCO4)CC2)cc1`, the Activity in assay [1] is less than 30%; on Pyruvate kinase PKM [3], 44.1%; in assay [4], less than 30%; in assay [5] it was less than 30%; in assay [7] it was less than 30%. The outcome on Pyruvate kinase PKM [2] and at Pyruvate kinase PKM [6] was inactive.

For `O=C1CN(S(=O)(=O)c2ccc3c(c2)OCCO3)CCN1S(=O)(=O)c1c(F)cccc1F`, the Activity in assay [1] is less than 30%; on Pyruvate kinase PKM [3], 96.9%; in assay [4], less than 30%; in assay [5], less than 30%; in assay [7] it was less than 30%. Further, the outcome at Pyruvate kinase PKM [2] and on Pyruvate kinase PKM [6] was inactive.

In the case of `O=S(=O)(NCCCCCNS(=O)(=O)c1c(F)cccc1F)c1ccc2c(c1)OCCO2`, the Activity in assay [1] is less than 30%; at Pyruvate kinase PKM [3], 114%; in assay [4], less than 30%; in assay [5], less than 30%; in assay [7], less than 30%. For the same compound, the result on Pyruvate kinase PKM [2] and on Pyruvate kinase PKM [6] was inactive.

As for `O=S(=O)(c1ccc(Cl)cc1)N1CCN(S(=O)(=O)c2ccc3c(c2)OCCO3)CC1`, the Activity in assay [1], in assay [4], in assay [5] and in assay [7] was less than 30% each time. Besides, the outcome at Pyruvate kinase PKM [2] and at Pyruvate kinase PKM [6] was inactive.

Turning to `O=S(=O)(c1ccc2c(c1)OCCO2)N1CCN(S(=O)(=O)c2ccc3c(c2)OCCO3)CC1`, the Activity in assay [1] was less than 30%; at Pyruvate kinase PKM [3], 89.7%; in assay [4] it was less than 30%; in assay [5] it was less than 30%; in assay [7], less than 30%. The outcome on Pyruvate kinase PKM [2] and on Pyruvate kinase PKM [6] was inactive.

Turning to `O=S(=O)(c1ccc2ccccc2c1)N1CCN(S(=O)(=O)c2c(F)cccc2F)CC1`, the Activity in assay [1] was less than 30%; on Pyruvate kinase PKM [3], 138%; in assay [4], less than 30%; in assay [5] it was less than 30%; in assay [7] it was less than 30%. Also, the result on Pyruvate kinase PKM [2] and at Pyruvate kinase PKM [6] was inactive.

`O=S(=O)(c1ccc2c(c1)OCO2)N1CCN(S(=O)(=O)c2c(F)cccc2F)CC1`: the Activity is less than 30% in assay [1]; 61% on Pyruvate kinase PKM [3]; less than 30% in assay [4]; less than 30% in assay [5]; less than 30% in assay [7]. The outcome on Pyruvate kinase PKM [2] and on Pyruvate kinase PKM [6] was inactive.

Regarding `CC1(C)CCc2cc(S(=O)(=O)N3CCN(S(=O)(=O)c4c(F)cccc4F)CC3)ccc2O1`, the Activity is less than 30% in assay [1]; 119% on Pyruvate kinase PKM [3]; less than 30% in assay [4]; less than 30% in assay [5]; less than 30% in assay [7]. Also, the outcome on Pyruvate kinase PKM [2] and at Pyruvate kinase PKM [6] was inactive.

`O=S(=O)(c1ccc2c(c1)OCCO2)N1CCN(S(=O)(=O)c2ccc(F)cc2F)CC1`: the Activity was less than 30% in assay [1]; 113% on Pyruvate kinase PKM [3]; less than 30% in assay [4]; less than 30% in assay [5]; less than 30% in assay [7]. The outcome on Pyruvate kinase PKM [2] and at Pyruvate kinase PKM [6] was inactive.

For the compound `O=S(=O)(c1ccc2c(c1)OCCO2)N1CCN(S(=O)(=O)c2ccccc2F)CC1`, the Activity in assay [1] was less than 30%; at Pyruvate kinase PKM [3] it was 114%; in assay [4], less than 30%; in assay [5] it was less than 30%; in assay [7], less than 30%. Moreover, the result on Pyruvate kinase PKM [2] and at Pyruvate kinase PKM [6] was inactive.

Regarding `COc1cc(F)c(S(=O)(=O)N2CCN(S(=O)(=O)c3ccc4c(c3)OCCO4)CC2)c(F)c1`, the Activity in assay [1] is less than 30%; on Pyruvate kinase PKM [3], 91.8%; in assay [4], less than 30%; in assay [5], less than 30%; in assay [7], less than 30%. In addition, the outcome on Pyruvate kinase PKM [2] and on Pyruvate kinase PKM [6] was inactive.

Take `C[C@@H]1CN(S(=O)(=O)c2c(F)cccc2F)CCN1S(=O)(=O)c1ccc2c(c1)OCCO2`: the Activity in assay [1] is less than 30%; at Pyruvate kinase PKM [3] it was 98.8%; in assay [4] it was less than 30%; in assay [5], less than 30%; in assay [7] it was less than 30%. The result at Pyruvate kinase PKM [2] and on Pyruvate kinase PKM [6] was inactive.

In the case of `C[C@H]1CN(S(=O)(=O)c2c(F)cccc2F)CCN1S(=O)(=O)c1ccc2c(c1)OCCO2`, the Activity is less than 30% in assay [1]; 109% on Pyruvate kinase PKM [3]; less than 30% in assay [4]; less than 30% in assay [5]; less than 30% in assay [7]. The result on Pyruvate kinase PKM [2] and on Pyruvate kinase PKM [6] was inactive.

`O=S(=O)(c1ccc2c(c1)OCCO2)N1CCN(S(=O)(=O)c2ccccn2)CC1`: the Activity was less than 30% in assay [1]; 103% at Pyruvate kinase PKM [3]; less than 30% in assay [4]; less than 30% in assay [5]; less than 30% in assay [7]. Moreover, the outcome at Pyruvate kinase PKM [2] and at Pyruvate kinase PKM [6] was inactive.

With `Cn1ccc2cc(S(=O)(=O)N3CCN(S(=O)(=O)c4c(F)cccc4F)CC3)ccc21`, the Activity in assay [1] was less than 30%; at Pyruvate kinase PKM [3], 91.1%; in assay [4] it was less than 30%; in assay [5], less than 30%; in assay [7], less than 30%. Further, the outcome at Pyruvate kinase PKM [2] and on Pyruvate kinase PKM [6] was inactive.

In the case of `O=S(=O)(c1ccc(F)cc1)N1CCN(S(=O)(=O)c2ccc3c(c2)OCCO3)CC1`, the Activity in assay [1], in assay [4], in assay [5] and in assay [7] was less than 30% in each case. Also, the result at Pyruvate kinase PKM [2] and on Pyruvate kinase PKM [6] was inactive.
